Series [1] is described as follows: Drug uptake in human HeLa cell cytoplasm at 2 uM after 17 hrs imaged with 488 nm excitation by intrinsic fluorescence based assay. The series is classed as ADME, subcellular. The gist of the method:
(§1)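 HeLa cells treated 17 h at 2 μM, or 3.3 μM for one analogue. Imaged by confocal microscopy with no added fluorophore, using 488 nm excitation, plus 405 nm excitation for the 3.3 μM treatment. Intrinsic compound fluorescence was compared with cell background near 510 nm.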

Series [2] has as its system A-375. The experiment in a line: Induction of double stranded DNA breaks in human A375 cells assessed as gamma-H2Ax phosphorylation at 1 uM after 24 to 48 hrs by Hoechst 33342 staining-based laser confocal microscopy. It counts as functional, cell-based.
For series [3], the system named is A549. The experiment in a line: Antiproliferative activity against human A549 cells after 72 hrs by MTS assay. It counts as functional, cell-based. The note with it: A549, 72 h. The procedure, abridged: (§2)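 Cells seeded at day 0 in 96-well plates, serial compound dilutions added at day 1; viable cells read 72 h after drug addition by MTS tetrazolium assay, in triplicate. IC50 taken as concentration halving cell growth. One first trial, then two additional experiments on selected compounds.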
(Formazan colour is commonly taken as a measure of viable cells.)

In series [4] the target is T1, Rho-associated protein kinase 2 (Homo sapiens, UniProt O75116). Description: Inhibition of ROCK2 in human HeLa cells assessed as reduction in MYPT1 phosphorylation at Thr853 at 2 uM after 3 hrs by immunofluorescence assay. It counts as cell-based. The procedure, abridged: (§3)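 HeLa cells treated 3 h at 2 or 5 μM, with Y-27632 and untreated controls, then formaldehyde-fixed. Phospho-MYPT1 Thr853 or phospho-cofilin Ser3 immunostained with DNA. Confocal 0.5 μm slices plus z-projection, with acquisition settings fixed from the control.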

Series [5] deals with T1, Rho-associated protein kinase 2. Description: Inhibition of ROCK2 (unknown origin) at 1 uM by ATP competition assay relative to control. The procedure, abridged: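 Single-point screen at 1 μM across a 50-kinase panel: recombinant enzymes, 33P-ATP radioactive filter-binding assay, duplicates, activity expressed relative to no-compound control.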
The subject of series [6] is M21. The experiment in a line: Antiproliferative activity against human M21 cells after 72 hrs by MTS assay. The series is classed as functional, cell-based. The following applies: M21, 72 h. The procedure, abridged:
as §2

In a further series the test system is U-87 MG. Description: Antiproliferative activity against human U87 cells after 72 hrs by MTS assay. It counts as functional, cell-based, U-87MG ATCC. The gist of the method: as §2
The nature of series [7]: Drug uptake in human HeLa cell nucleus at 2 uM after 17 hrs imaged with 488 nm excitation by intrinsic fluorescence based assay. The series is classed as ADME, subcellular. The gist of the method: as §1
The subject of series [8] is M21. The experiment in a line: Antiproliferative activity against alpha5-integrin lacking human M21 cells after 72 hrs by MTS assay. It counts as functional, cell-based. The note with it: M21, 72 h. The procedure, abridged: as §2
Series [9] deals with T1, Rho-associated protein kinase 2. The experiment in a line: Inhibition of ROCK2 in human HeLa cells assessed as reduction in cofilin phosphorylation at Ser3 at 2 uM after 3 hrs by Western blot analysis. The series is classed as cell-based. The gist of the method:
(§4)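 HeLa cells treated 3 h at 2 or 5 μM, then lysed in RIPA buffer with protease and phosphatase inhibitors. Western blot probed with anti-phospho-cofilin Ser3 and anti-actin (1/1000) on the same split membrane; luminescence detection.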
A general note: A western blot detects proteins with antibodies after separation by electrophoresis.

In series [10] the test system is HeLa. Description: Cytotoxicity against human HeLa cell spheroids assessed as cell growth inhibition at 300 nM administered at day 3 post expansion and measured […] by 3D-celltiter Glo assay. The series is classed as functional, cell-based. The gist of the method: (§5)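 HeLa cells plated at 800/well in ultralow-adherence plates; one spheroid formed within 24 h at 37 °C, 5% CO2, grown in complete medium. Drug added at day 3, at four concentrations per compound. Largest section area measured daily by confocal imaging, five spheroids per condition. ATP-based CellTiter-Glo 3D luminescence read at day 6 after dosing.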

Series [11] concerns HeLa. The experiment in a line: Cytotoxicity against human HeLa cell spheroids assessed as effect on ATP content at 0.3 to 2 uM […] by bioluminescence based assay. The series is classed as functional.
Series [12] relates to HeLa. Description: Induction of cell cycle arrest in human HeLa cells at 2 uM after 48 hrs by propidium iodide-staining based flow cytometry. It counts as functional. The gist of the method:
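HeLa cells serum-starved 96 h for synchronization, then released and treated 48 h. Fixed in ice-cold 70% ethanol 1 h, stained with propidium iodide 50 μg/mL plus RNase A 0.2 mg/mL for 15 min at 37 °C, and analyzed by FACS.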
On the technique in general: In flow cytometry, cells or beads pass a laser one at a time.

For series [13], the system named is A-375. The experiment in a line: Induction of double stranded DNA breaks in human A375 cells assessed as gamma-H2Ax phosphorylation at 2 uM after 24 to 48 hrs by Hoechst 33342 staining-based laser confocal microscopy. The series is classed as functional, cell-based.
For series [14], the system named is HeLa. The experiment in a line: Cytotoxicity against human HeLa cell spheroids assessed as spheroid growth inhibition at 4 uM administered at day 3 post expansion and measured after […] by 3D-celltiter Glo assay relative to control. It counts as functional. The procedure, abridged: as §5
Series [15] has as its target T1, Rho-associated protein kinase 2. Description: Inhibition of ROCK2 in human HeLa cells assessed as reduction in cofilin phosphorylation at Ser3 at 5 uM after 3 hrs by immunofluorescence assay. It counts as cell-based. The procedure, abridged: as §3
The nature of series [16]: Drug uptake in human HeLa cell cytoplasm at 3.3 uM after 17 hrs imaged with 405 nm excitation by intrinsic fluorescence based assay. The series is classed as ADME, subcellular. The gist of the method:
as §1

Series [17] in a line: Drug uptake in human HeLa cell cytoplasm at 3.3 uM after 17 hrs imaged with 488 nm excitation by intrinsic fluorescence based assay. The series is classed as ADME, subcellular. The procedure, abridged: as §1
The target of series [18] is T1, Rho-associated protein kinase 2. Description: Inhibition of ROCK2 in human HeLa cells assessed as reduction in cofilin phosphorylation at Ser3 at 5 uM after 3 hrs by Western blot analysis. It counts as cell-based. The gist of the method: as §4
Series [19] has the same target. The experiment in a line: Inhibition of ROCK2 in human HeLa cells assessed as reduction in MYPT1 phosphorylation at Thr853 at 5 uM after 3 hrs by immunofluorescence assay. It counts as cell-based. The procedure, abridged:
as §3

Series [20] deals with HeLa. Description: Cytotoxicity against human HeLa cell spheroids assessed as effect on ATP content at 1 to 4 uM administered at day 3 post expansion and measured on day 6 by bioluminescence based assay. It counts as functional. The procedure, abridged: as §5
Another series concerns Quadruplex DNA. The experiment in a line: Binding affinity to 6-FAM labeled human proto-oncogene sequence FMycT G-quadruplex DNA assessed as change in melting temperature at 1 uM in presence of K+ buffer (1 mM KCl, 99 mM LiCl, 10 mM Li cacodylate) by FRET assay. It counts as nucleic-acid assay. The gist of the method:
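FRET melting in duplicate. Dual-labelled oligo (6-FAM/TAMRA) at 0.2 μM with ligand at 1 μM, in 10 mM Li cacodylate pH 7.2. Buffer was 10 mM KCl + 90 mM LiCl for F21T and 1 mM KCl + 99 mM LiCl for FMycT. Sample annealed 90 °C 5 min, cooled to 4 °C overnight. Equilibrated 5 min at 25 °C, then ramped 0.5 °C/min to 95 °C. FAM read 492/516 nm, normalized; Tm taken at the fitted inflection point.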

Series [21] can be described thus: Drug uptake in human HeLa cell nucleus at 3.3 uM after 17 hrs imaged with 488 nm excitation by intrinsic fluorescence based assay. It counts as ADME, subcellular. The procedure, abridged: as §1
Series [22] is described as follows: Drug uptake in human HeLa cell nucleus at 3.3 uM after 17 hrs imaged with 405 nm excitation by intrinsic fluorescence based assay. The series is classed as ADME, subcellular. The procedure, abridged:
as §1

Series [23] has as its system A549. The experiment in a line: Cytotoxicity against human A549 cells assessed as presence of large vesicles at 2 uM after 24 to 48 hrs by Hoechst 33342 staining-based laser confocal microscopy. The series is classed as functional, cell-based.
In series [24] the test system is HeLa. Description: Cytotoxicity against human HeLa cell spheroids assessed as effect on ATP content at 0.57 to 2 uM administered at day 3 post expansion and measured on day 6 by bioluminescence based assay. The series is classed as functional. The gist of the method:
as §5

A further series relates to HEK293. The experiment in a line: Antiproliferative activity against HEK293 cells after 72 hrs by MTS assay. It counts as cell-based. The note with it: Homo sapiens, HEK293, 72 h. The procedure, abridged: as §2
The test system of series [25] is HeLa. The experiment in a line: Cytotoxicity against human HeLa cell spheroids assessed as cell growth inhibition at 570 nM administered at day 3 post expansion and […] by 3D-celltiter Glo assay. The series is classed as functional, cell-based. The gist of the method:
as §5

The source made the active and inactive calls. The calls are words filed in the database; no cut-off is given here.

Usually IC50 stands for the concentration that gives 50% inhibition. Broadly, the inhibition is the drop in the measured response relative to a control, in per cent. The ΔTm is the change in melting temperature against a reference sample.

T1 sequence (O75116 whole entry, looked up): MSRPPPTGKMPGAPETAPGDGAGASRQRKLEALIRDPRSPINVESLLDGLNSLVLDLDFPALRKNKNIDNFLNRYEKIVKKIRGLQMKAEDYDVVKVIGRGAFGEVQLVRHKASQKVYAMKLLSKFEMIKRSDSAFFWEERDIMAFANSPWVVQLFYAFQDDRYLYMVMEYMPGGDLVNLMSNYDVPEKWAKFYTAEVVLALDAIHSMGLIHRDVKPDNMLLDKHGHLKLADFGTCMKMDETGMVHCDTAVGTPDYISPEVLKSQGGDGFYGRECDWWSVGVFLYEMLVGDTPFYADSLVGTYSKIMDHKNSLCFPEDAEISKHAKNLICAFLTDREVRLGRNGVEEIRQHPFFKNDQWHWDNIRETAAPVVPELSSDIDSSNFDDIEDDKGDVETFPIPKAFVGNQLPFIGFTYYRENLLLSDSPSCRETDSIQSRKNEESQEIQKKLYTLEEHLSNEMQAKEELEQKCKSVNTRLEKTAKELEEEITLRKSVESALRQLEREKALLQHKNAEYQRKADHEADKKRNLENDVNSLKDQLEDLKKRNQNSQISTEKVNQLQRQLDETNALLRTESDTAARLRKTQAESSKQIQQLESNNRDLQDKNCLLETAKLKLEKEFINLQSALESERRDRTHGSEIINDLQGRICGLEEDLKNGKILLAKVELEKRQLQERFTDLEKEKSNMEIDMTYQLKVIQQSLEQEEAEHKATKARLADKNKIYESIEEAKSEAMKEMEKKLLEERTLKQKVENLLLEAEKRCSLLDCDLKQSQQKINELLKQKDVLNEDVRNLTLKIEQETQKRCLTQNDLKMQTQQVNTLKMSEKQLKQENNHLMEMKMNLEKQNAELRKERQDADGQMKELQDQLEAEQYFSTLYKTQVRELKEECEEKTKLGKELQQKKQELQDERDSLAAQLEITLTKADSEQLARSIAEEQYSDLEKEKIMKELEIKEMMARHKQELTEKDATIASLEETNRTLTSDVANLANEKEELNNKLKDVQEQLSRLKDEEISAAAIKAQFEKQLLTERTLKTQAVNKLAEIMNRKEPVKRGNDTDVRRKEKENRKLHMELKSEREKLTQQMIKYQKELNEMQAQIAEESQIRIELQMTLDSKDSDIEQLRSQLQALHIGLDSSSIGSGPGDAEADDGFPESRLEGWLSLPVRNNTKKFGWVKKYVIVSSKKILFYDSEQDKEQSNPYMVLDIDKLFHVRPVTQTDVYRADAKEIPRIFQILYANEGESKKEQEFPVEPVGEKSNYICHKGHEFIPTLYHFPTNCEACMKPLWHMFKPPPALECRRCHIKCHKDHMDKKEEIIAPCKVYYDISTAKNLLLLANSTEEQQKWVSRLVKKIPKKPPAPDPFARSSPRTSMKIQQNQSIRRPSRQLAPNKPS

`c1cc(-c2cnco2)nc(-c2cnc(-c3cccc(-c4cccc(-c5ncc(-c6cccc(-c7cnco7)n6)o5)n4)n3)o2)c1`: the Drug uptake entry in series [1] and in series [7] was “Active” in each case. Also, in the series with A-375 [2], the outcome was inactive. Moreover, the half-inhibitory concentration (IC50) was found to be 3950 nM in the series on A549 [3], 1580 nM in the series on M21 [6], 246 nM in the series with U-87 MG and 3570 nM in the series on M21 [8]. Also, the inhibition entry in [4] and in series [9] was “Active” in each case. In addition, the inhibition in series [5] was determined as 70%. Besides, in the series with HeLa [10], the “growth inhibition (GI)” value was “Active”. In addition, in the series with HeLa [11], the result was Active.

As for `CN(C)CCOc1cc(-c2ncc(-c3cccc(-c4cnco4)n3)o2)nc(-c2ncc(-c3cccc(-c4cnco4)n3)o2)c1`, the outcome in the series on HeLa [12] and in the series with A-375 [13] was inactive. Besides, the “growth inhibition (GI)” value in the series with HeLa [14] turned out to be 25%. The inhibition result in series [15], in series [18] and in [19] was “Active” in each case. Also, the Drug uptake entry in series [16], in series [17], in series [21] and in series [22] was “Active” in each case. Besides, the result in the series on HeLa [20] and in the series with A549 [23] was Active. In addition, the ΔTm with Quadruplex DNA is 3.4 to 6.4 °C.

On to `c1cc(-c2cnco2)nc(-c2cnc(-c3cccc(-c4ncc(-c5cccc(-c6cnco6)n5)o4)n3)o2)c1`, for which the outcome in the series with HeLa [24] was Active. In addition, the Drug uptake entry in series [1] and in series [7] was “Active” throughout. Besides, the result in the series on A-375 [2] was inactive. Also, the IC50 came out at 2710 nM with A549 [3]; 1560 nM in the series on M21 [6]; 457 nM in the series on HEK293; 440 nM with U-87 MG; 7240 nM in the series on M21 [8]. Besides, the inhibition result in series [4] and in [9] was “Active” each time. In the series with Quadruplex DNA, the ΔTm lay in the range of 3.4 to 6.4 °C. Besides, in the series on HeLa [25], the “growth inhibition (GI)” value was “Active”.

(Values after ChEMBL document CHEMBL4257586, “Polyheteroaryl Oxazole/Pyridine-Based Compounds Selected in Vitro as G-Quadruplex Ligands Inhibit Rock Kinase and Exhibit Antiproliferative Activity” (J Med Chem, 2018).)
